Assay results from ChEMBL document CHEMBL1649111, “Restoration of susceptibility of intracellular methicillin-resistant Staphylococcus aureus to beta-lactams: comparison of strains, cells, and antibiotics” (Antimicrob Agents Chemother, 2008).
Converted amounts (≈) assume the structure as drawn.

Key:
Staphylococcus aureus [1] = test: Antimicrobial activity against intracellular hospital acquired methicillin-resistant Staphylococcus aureus ATCC 33591 activated infected in human THP-1 cells assessed as decrease in bacterial growth after 24 hrs at pH 7.4; type: functional, organism-based; conditions: ATCC 33591, THP-1, 24 h
Method in brief: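 THP-1 cells activated by 24-h culture with phorbol myristate acetate 2 mg/liter, then infected like unactivated THP-1. Cloxacillin dose range in mg/liter for 24 h. CFU per mg cell protein relative to the original inoculum, n = 3. Emin and Emax extrapolated from a Hill fit (slope 1), with EC50 as total drug; static concentration by graphical interpolation.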

Staphylococcus aureus [2] = test: Antimicrobial activity against intracellular hospital acquired methicillin-resistant Staphylococcus aureus ATCC 33591 infected in human keratinocytes assessed as decrease in bacterial count from original inoculum at high compound concentration after 24 hrs at pH 7.4; type: functional
Method in brief: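 Primary human skin keratinocytes or Calu-3 bronchial epithelial cells, given an inoculum of 5 × 10⁷ to 1 × 10⁸ bacteria/ml and 2 h for internalization. Post-phagocytosis load 1.5 × 10⁶ to 3.0 × 10⁶ CFU per mg cell protein. Cloxacillin dose range in mg/liter for 24 h, n = 3. Hill-derived Emin, Emax and EC50; static concentration interpolated.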

Staphylococcus aureus [3] = test: Antimicrobial activity against intracellular beta-lactamase negative methicillin-susceptible Staphylococcus aureus ATCC 25923 infected in human Calu3 cells assessed as decrease in bacterial growth after 24 hrs at pH 7.4; type: functional, organism-based; conditions: ATCC 25923, Calu-3, 24 h
Method in brief: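 Calu-3 bronchial epithelial cells, grown in uncoated flasks, were infected with 5 × 10⁷ to 1 × 10⁸ bacteria/ml for 2 h, giving 1.5 × 10⁶ to 3.0 × 10⁶ CFU/mg protein after phagocytosis. Cells were then exposed 24 h to a range of cloxacillin concentrations (mg/liter). CFU change per mg protein was measured (n = 3). A Hill fit with slope 1 gave Emax and EC50, and the static concentration was interpolated.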

Staphylococcus aureus [4] = test: Antimicrobial activity against beta-lactamase negative methicillin-susceptible Staphylococcus aureus ATCC 25923 infected in human THP-1 cells assessed as increase in bacterial count from original inoculum at low compound concentration after 24 hrs at pH 7.4; type: functional
Staphylococcus aureus [5] = test: Antimicrobial activity against hospital acquired methicillin-resistant Staphylococcus aureus ATCC 33591 infected in human THP-1 cells assessed as increase in bacterial count from original inoculum at low compound concentration after 24 hrs at pH 7.4; type: functional
Staphylococcus aureus [6] = test: Antimicrobial activity against beta-lactamase negative methicillin-susceptible Staphylococcus aureus ATCC 25923 infected in human THP-1 cells assessed as decrease in bacterial count from original inoculum at high compound concentration after 24 hrs at pH 7.4; type: functional
Staphylococcus aureus [7] = test: Antimicrobial activity against beta-lactamase negative methicillin-susceptible Staphylococcus aureus ATCC 25923 infected in human THP-1 cells assessed as decrease in bacterial growth after 24 hrs at pH 7.4; type: functional, organism-based; conditions: ATCC 25923, THP-1, 24 h
Staphylococcus aureus [8] = test: Bacteriostatic activity against hospital acquired methicillin-resistant Staphylococcus aureus ATCC 33591 infected in human THP-1 cells assessed as decrease in bacterial growth after 24 hrs at pH 7.4; type: functional
Method in brief: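 THP-1 macrophages, unactivated, infected with MRSA ATCC 33591. Cloxacillin over a range of extracellular concentrations (mg/liter) with a 24-h exposure. CFU per mg cell protein as change from the original inoculum, n = 3. Hill equation fitted with slope factor 1; static concentration (no change from inoculum) read by graphical interpolation.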

Staphylococcus aureus [9] = test: Antimicrobial activity against hospital acquired methicillin-resistant Staphylococcus aureus HMC546 by broth microdilution method at pH 7.4; type: functional
Method in brief: (§1)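 Minimal inhibitory concentration by broth microdilution at pH 7.4, read in mg/liter. The MRSA genotype was confirmed by mecA PCR, and the SCCmec subgroup was assigned by multiplex PCR.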

Staphylococcus aureus [10] = test: Antimicrobial activity against Panton-valentine leukocidin positive community acquired methicillin-resistant Staphylococcus aureus NRS192 obtained from patient with pneumonia and septic arthritis by broth microdilution method at pH 7.4; type: functional; method in brief: as §1
Staphylococcus aureus [11] = test: Antimicrobial activity against hospital acquired methicillin-resistant Staphylococcus aureus ATCC 33591 by broth microdilution method at pH 5.5; type: functional
Staphylococcus aureus [12] = test: Antimicrobial activity against Panton-valentine leukocidin positive community acquired methicillin-resistant Staphylococcus aureus N4090440 obtained from wound infection of patient by broth microdilution method at pH 5.5; type: functional
Staphylococcus aureus [13] = test: Antimicrobial activity against hospital acquired methicillin-resistant and […] Staphylococcus aureus VRS2 obtained from patient with wound, skin and soft tissue infection by broth microdilution method at pH 5.5; type: functional
Staphylococcus aureus [14] = test: (§2) Antimicrobial activity against hospital acquired methicillin-resistant Staphylococcus aureus HMC546 infected in human THP-1 cells assessed as increase in bacterial count from original inoculum at low compound concentration after 24 hrs at pH 5.5; type: functional
Method in brief: (§3)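 Bacteria phagocytosed by unactivated human THP-1 macrophages, then incubated 24 h with extracellular antibiotic at about 0.01× to 100× the pH 5.5 broth MIC. CFU per mg cell protein counted against the original inoculum, n = 3. A Hill-equation fit (slope factor 1) gave Emin and Emax, extrapolated to infinitely low and high concentration, and EC50. Static concentration was graphically interpolated.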

Staphylococcus aureus [15] = test: as §2, with “Panton-valentine leukocidin positive community” for “hospital”, “N4090440 obtained from wound infection of patient” for “HMC546”, “decrease” for “increase”, “high” for “low”; type: functional; method in brief: as §3
Staphylococcus aureus [16] = test: Antimicrobial activity against constitutive beta-lactamase negative methicillin-resistant Staphylococcus aureus COL NRS100 infected in human THP-1 cells assessed as decrease in bacterial growth after 24 hrs at pH 5.5; type: functional, organism-based; conditions: COL NRS100, THP-1, 24 h; method in brief: as §3
Staphylococcus aureus [17] = test: Antimicrobial activity against Panton-valentine leukocidin positive community acquired methicillin-resistant Staphylococcus aureus N4042228 infected in human THP-1 cells assessed as decrease in bacterial growth after 24 hrs at pH 5.5; type: functional, organism-based; conditions: N4042228, THP-1, 24 h; method in brief: as §3
Staphylococcus aureus [18] = test: Bacteriostatic activity against beta-lactamase negative methicillin-susceptible Staphylococcus aureus ATCC 25923 infected in human THP-1 cells assessed as decrease in bacterial growth after 24 hrs at pH 5.5; type: functional
Method in brief: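 MSSA ATCC 25923 phagocytized by unactivated THP-1 macrophages; extracellular antibiotic from about 0.01× to 100× the broth MIC at pH 5.5, with gentamicin 0.5 mg/liter to block extracellular growth. CFU per mg cell protein counted at 24 h vs. original inoculum (n = 3). A Hill equation (slope factor 1) gives Emin/Emax, extrapolated to infinitely low/high concentration. Static concentration is read by graphical interpolation.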

Staphylococcus aureus [19] = test: Bacteriostatic activity against animal acquired methicillin-resistant Staphylococcus aureus N7112046 infected in human THP-1 cells assessed as decrease in bacterial growth after 24 hrs at pH 5.5; type: functional
Method in brief: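 Human THP-1 macrophages infected with each S. aureus strain. Cloxacillin added extracellularly at about 0.01× to 100× the broth MIC measured at pH 5.5, with gentamicin 0.5 mg/liter to stop extracellular growth. Incubated 24 h. CFU counted per mg cell protein as change from the post-phagocytosis inoculum, n = 3. Emin, Emax and EC50 from a Hill fit; static concentration by graphical interpolation.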

Question: Which EC50 (Staphylococcus aureus [1]) does the source give for `Cc1onc(-c2ccccc2Cl)c1C(=O)N[C@@H]1C(=O)N2[C@@H]1SC(C)(C)[C@@H]2C(=O)O` [CLOXACILLIN] here?
Answer: 0.32 µg/mL (≈ 0.734 µM)

Question: What about the log10cfu (Staphylococcus aureus [2]) of the same compound?
Answer: 0.6

Question: What about the EC50 (Staphylococcus aureus [3]) of the same compound?
Answer: 0.52 µg/mL (≈ 1.19 µM)

Question: And the log10cfu (Staphylococcus aureus [4])?
Answer: 1.79

Question: And the log10cfu (Staphylococcus aureus [5])?
Answer: 2.27

Question: What about the log10cfu (Staphylococcus aureus [6]) of the same compound?
Answer: 0.77

Question: What about the EC50 (Staphylococcus aureus [7]) of the same compound?
Answer: 0.27 µg/mL (≈ 0.619 µM)

Question: And the Activity (Staphylococcus aureus [8])?
Answer: 0.9 mg/L

Question: What about the MIC (Staphylococcus aureus [9]) of the same compound?
Answer: 16 µg/mL (≈ 36.7 µM)

Question: What about the MIC (Staphylococcus aureus [10]) of the same compound?
Answer: 1 µg/mL (≈ 2.29 µM)

Question: And the MIC (Staphylococcus aureus [11])?
Answer: 0.06 µg/mL (≈ 0.138 µM)

Question: And the MIC (Staphylococcus aureus [12])?
Answer: 0.03 µg/mL (≈ 0.0688 µM)

Question: What about the MIC (Staphylococcus aureus [13]) of the same compound?
Answer: 0.06 µg/mL (≈ 0.138 µM)

Question: And the log10cfu (Staphylococcus aureus [14])?
Answer: 2.06

Question: And the log10cfu (Staphylococcus aureus [15])?
Answer: 0.45

Question: And the EC50 (Staphylococcus aureus [16])?
Answer: 2.74 ×MIC

Question: And the EC50 (Staphylococcus aureus [17])?
Answer: 10.8 ×MIC

Question: And the Activity (Staphylococcus aureus [18])?
Answer: 11 ×MIC

Question: What about the Activity (Staphylococcus aureus [19]) of the same compound?
Answer: 17.8 ×MIC
